The values below come from PMC8343189 (Acta Pharmaceutica Sinica. B, 2020).

Structures are written as SMILES.

A word on the IC50: it is the concentration that gives 50% inhibition. A low value points to higher potency.

The target in series [1] is T1, ANO1 (Homo sapiens, UniProt Q5XXA6, DEL476-501).
T1 sequence (Q5XXA6 with tags, fused parts or gaps isoform Q5XXA6-5 DEL539-564): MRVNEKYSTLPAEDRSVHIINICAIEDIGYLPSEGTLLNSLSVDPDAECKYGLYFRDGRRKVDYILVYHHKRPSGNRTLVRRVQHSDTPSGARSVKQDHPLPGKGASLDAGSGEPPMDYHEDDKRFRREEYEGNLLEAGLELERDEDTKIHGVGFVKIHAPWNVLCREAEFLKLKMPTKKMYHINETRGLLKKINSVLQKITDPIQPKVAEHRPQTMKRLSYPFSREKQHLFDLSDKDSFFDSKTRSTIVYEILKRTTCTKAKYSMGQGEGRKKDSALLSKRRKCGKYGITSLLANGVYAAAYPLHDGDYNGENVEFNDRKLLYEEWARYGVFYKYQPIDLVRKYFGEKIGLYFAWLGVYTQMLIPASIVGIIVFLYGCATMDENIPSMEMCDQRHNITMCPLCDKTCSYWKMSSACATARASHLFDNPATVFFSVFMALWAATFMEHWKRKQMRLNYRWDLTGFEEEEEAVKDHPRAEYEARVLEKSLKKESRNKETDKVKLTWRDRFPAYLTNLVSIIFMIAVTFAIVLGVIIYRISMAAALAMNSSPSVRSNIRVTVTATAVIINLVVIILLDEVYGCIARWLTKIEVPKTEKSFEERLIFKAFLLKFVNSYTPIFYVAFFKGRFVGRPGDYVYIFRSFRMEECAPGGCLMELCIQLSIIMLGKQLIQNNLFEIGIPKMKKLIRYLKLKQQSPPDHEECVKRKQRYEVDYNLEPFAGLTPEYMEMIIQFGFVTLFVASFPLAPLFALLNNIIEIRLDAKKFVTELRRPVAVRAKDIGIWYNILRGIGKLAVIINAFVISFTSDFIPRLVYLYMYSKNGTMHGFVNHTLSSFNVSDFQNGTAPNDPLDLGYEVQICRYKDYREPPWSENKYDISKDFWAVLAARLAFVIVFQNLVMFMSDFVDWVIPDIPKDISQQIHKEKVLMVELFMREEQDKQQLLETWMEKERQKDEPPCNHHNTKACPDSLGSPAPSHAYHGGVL
Put plainly: YFP fluorescence quenching assay in ANO1-overexpressing FRT cell line. It is filed as cell-based.

Series [2] concerns intracellular Ca^2+ concentration. Put plainly: Intracellular Ca^2+ fluorescence. Conditions: 30 μmol/L compound, 200 μmol/L ATP, Cal520, control 2.3 folds. The series is classed as cell-based.
The subject of series [3] is SD rats. Put plainly: Chronic constriction injury model. It is filed as in vivo. To be noted: rat CCI, Electronic Von Frey, vehicle 11.5.
For series [4], the system named is SD rats. Put plainly: Formalin test on rat. The series is classed as in vivo. Conditions: for number of foot lifts, phase 2: phase 2, vehicle 121 foot lifts. The procedure, abridged: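 30 min later, 50 μL 5% formalin injected into the left paw; controls received saline. Foot lifts counted over phase 1 (0–10 min) and phase 2 (10–60 min). Mean ± SD; ANOVA vs vehicle.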

The subject of series [5] is CHO cells. Put plainly: SRB proliferative cytotoxicity in CHO cells. The series is classed as cell-based, Chinese Hamster. Conditions: 72 h. The procedure, abridged: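 CHO cells in DMEM with 10% FBS, seeded overnight, then exposed to test compound or DMSO vehicle for 72 h. Cells fixed with 10% TCA for 1 h at 4 °C and stained with 0.4% SRB in 1% acetic acid for 15 min in the dark. Washed with acetic acid, dye dissolved in 10 mmol/L Tris-base, absorbance read at 540 nm. n = 3, mean ± SEM, t-test vs DMSO control.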

Series [6] is described as follows: Stability under different pH conditions. Conditions: 37 °C, 100 μmol/L, mean ± SD, n = 3. It is filed as physicochemical. The method in brief: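 Test compound diluted to 100 μmol/L in phosphate buffers at pH 1.0, 4.0, 6.8, 7.4 and 9.0 and held in a 37 °C water bath. HPLC−UV peak area measured at 0, 2 and 5 h; residual expressed relative to the 0 h peak area.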

`COc1ccc2c(c1)Cc1sc(NC(=O)c3ccc(C(C)(C)C)cc3)c(C(=O)O)c1-2` [Compound 48, 2-(4-(tert-Butyl)benzamido)-6-methoxy-8H-indeno [2,1-b] thiophene-3-carboxylic acid] registered an IC50 in series [1] of 28.9 µM.
`CC(C)(C)c1ccc(C(=O)Nc2scc(-c3ccc(F)cc3)c2C(=O)O)cc1` [Compound 33, 2-(4-(tert-Butyl)benzamido)-4-(4-fluorophenyl) thiophene-3-carboxylic acid] came in with an IC50 in series [1] of 9.62 µM.
`COc1ccc(-c2csc(NC(=O)c3cccs3)c2C(=O)O)cc1` [Compound 40, 4-(4-Methoxyphenyl)-2-(thiophene-2-carboxamido) thiophene-3-carboxylic acid] displayed an IC50 in series [1] of 25.5 µM.
Same read-out and setting: the same measure for `CC(C)(C)c1ccc(C(=O)Nc2scc(-c3ccc(Cl)cc3Cl)c2C(=O)O)cc1` [Compound 38, 2-(4-(tert-Butyl)benzamido)-4-(2,4-dichlorophenyl) thiophene-3-carboxylic acid]: > 100 µM; for `CC(C)(C)c1ccc(C(=O)Nc2scc(-c3ccc(C(C)(C)C)cc3)c2C(=O)O)cc1` [Compound 36, 2-(4-(tert-Butyl)benzamido)-4-(4-(tert-butyl)phenyl) thiophene-3-carboxylic acid]: 3.67 µM; for `CC(C)(C)c1ccc(C(=O)Nc2sc3c(c2C(=O)O)-c2ccccc2C3)cc1` [Compound 47, 2-(4-(tert-Butyl)benzamido)-8H-indeno [2,1-b] thiophene-3-carboxylic acid]: 12.6 µM.
In series [1], `O=C(Nc1scc(-c2ccc(Cl)cc2)c1C(=O)O)c1ccc2ccccc2c1` [Compound 43, 2-(2-Naphthamido)-4-(4-chlorophenyl) thiophene-3-carboxylic acid] displayed an IC50 of 2.45 µM.
For the compound `CC(C)(C)c1ccc(C(=O)Nc2scc(-c3ccc(-c4ccccc4)cc3)c2C(=O)O)cc1` [Compound 37, 4-([1,1′-Biphenyl]-4-yl)-2-(4-(tert-butyl)benzamido) thiophene-3-carboxylic acid], in series [1], half-maximal inhibition (IC50) was put at 2.3 µM.
As to `CC(C)(C)c1ccc(C(=O)Nc2scc(-c3ccc(C(F)(F)F)cc3)c2C(=O)O)cc1` [Compound 35, 2-(4-(tert-Butyl)benzamido)-4-(4-(trifluoromethyl)phenyl) thiophene-3-carboxylic acid], the IC50 in series [1] was > 100 µM.
The same measure, in the same setting: the same measure for `COc1ccc(C(=O)Nc2scc(-c3ccc(C(C)(C)C)cc3)c2C(=O)O)cc1` [Compound 41, 4-(4-(tert-Butyl)phenyl)-2-(4-methoxybenzamido) thiophene-3-carboxylic acid]: 2.28 µM; for `CC(C)(C)c1ccc(C(=O)Nc2scc(-c3ccc4ccccc4c3)c2C(=O)O)cc1` [Compound 39, 2-(4-(tert-Butyl)benzamido)-4-(naphthalen-2-yl) thiophene-3-carboxylic acid]: 1.29 µM.
In series [1], `O=C(Nc1scc(-c2ccc(Cl)cc2)c1C(=O)O)c1ccc(Cl)cc1Cl` [Compound 44, 4-(4-Chlorophenyl)-2-(2,4-dichlorobenzamido)thiophene-3-carboxylic acid] had an IC50 of 1.24 µM.
As to `CCOC(=O)C1=C(COCCN)NC(C)=C(C(=O)OC)C1c1ccccc1Cl` (stereo not shown) [Amlodipine, reference compound], in series [2], the “maximum relative fluorescence units (RFU) vs initial value (Ca^2+ influx)” value is listed as “remained unchanged”.
Take `O=C(O)c1c(NC(=O)c2cccc3ccccc23)sc2c1-c1ccccc1C2` [Compound 51, 2-(1-Naphthamido)-8H-indeno [2,1-b] thiophene-3-carboxylic acid]: the IC50 in series [1] was found to be 2.21 µM.
Same read-out and setting: the same measure for `O=C(Nc1scc(-c2ccc(Cl)cc2)c1C(=O)O)c1cccs1` [Compound 45, 4-(4-Chlorophenyl)-2-(thiophene-2-carboxamido) thiophene-3-carboxylic acid]: 1.74 µM; for `CC(C)(C)c1ccc(C(=O)Nc2sc3c(c2C(=O)O)-c2ccccc2C3(C)C)cc1` [Compound 52, 2-(4-(tert-Butyl)benzamido)-8,8-dimethyl-8H-indeno [2,1-b] thiophene-3-carboxylic acid]: 3.33 µM.
Take `CCOC(=O)Nc1ccc(NCc2ccc(F)cc2)nc1N` [Flupirtine]: the “PTI, pain threshold rate change (%) of 1 h compared to 0 h” value in series [3] (100 mg/kg i.g.) is on record as 36.2%. The “number of foot lifts, phase 2” value in series [4] (200 mg/kg i.g.) came out at 74 foot lifts.
In turn, `Cc1ccc(C(=O)Nc2scc(-c3ccc(Cl)cc3)c2C(=O)O)c2ccccc12` [Compound 46, 4-(4-Chlorophenyl)-2-(4-methyl-1-naphthamido) thiophene-3-carboxylic acid] registered an IC50 in series [1] of 14.5 µM.
In series [1], `CC(C)(C)c1ccc(C(=O)Nc2sc3c(c2C(=O)O)-c2ccccc2CC3)cc1` [Compound 53, 2-(4-(tert-Butyl)benzamido)-4,5-dihydronaphtho [2,1-b] thiophene-1-carboxylic acid] yielded an IC50 of 5.15 µM.
In the case of `CC(C)C[C@H](CN)CC(=O)O` [Pregabalin], the “PTI, pain threshold rate change (%) of 1 h compared to 0 h” value in series [3] (40 mg/kg i.g.) was determined as 60.4%. In series [4] (40 mg/kg i.g.), the “number of foot lifts, phase 2” value was found to be 44 foot lifts.
As to `CC(C)(C)C1CCc2c(sc(NC(=O)c3ccco3)c2C(=O)O)C1` (stereo not shown) [Compound 1, 6-(tert-Butyl)-2-(furan-2-carboxamido)-4,5,6,7-tetrahydrobenzo[b]thiophene-3-carboxylic acid, reference compound], the “effect on CHO cell proliferation” value in series [5] (all concentrations tested) is on record as “inhibited cell proliferation”. Moreover, the “analgesic effect in phase 2 compared with vehicle” value in series [4] (80 mg/kg i.g., phase 2) is given as “no significant analgesic effect”. Besides, the “number of foot lifts, phase 2” value in series [4] (80 mg/kg i.g.) was determined as 84 foot lifts. The “5 h residual compound under different pH (%) pH 1.0” value in series [6] (pH 1.0, 5 h) is 93.8 ± 4.0%. The “5 h residual compound under different pH (%) pH 4.0” value in series [6] (pH 4.0, 5 h) was determined as 85.3 ± 8.1%. Also, in series [6] (pH 6.8, 5 h), the “5 h residual compound under different pH (%) pH 6.8” value was found to be 94.9 ± 2.9%. For the same compound, the “5 h residual compound under different pH (%) pH 7.4” value in series [6] (pH 7.4, 5 h) is 98.7 ± 0.7%. For the same compound, the “5 h residual compound under different pH (%) pH 9.0” value in series [6] (pH 9.0, 5 h) is 97.6 ± 1.2%.
As to `CC(C)(C)c1ccc(C(=O)Nc2scc(-c3ccc(Cl)cc3)c2C(=O)O)cc1` [Compound 34, 2-(4-(tert-Butyl)benzamido)-4-(4-chlorophenyl) thiophene-3-carboxylic acid], in series [1], the IC50 turned out to be 1.34 µM.
On to `CCc1c(C)nc(SCC(=O)Nc2nc(-c3ccc(OC)cc3)cs2)[nH]c1=O` [Compound T16Ainh-A01], for which the “effect on CHO cell proliferation” value in series [5] (1 and 3 μmol/L) is on record as “weak effect”.
As for `O=C(Nc1sc2c(c1C(=O)O)-c1ccccc1C2)c1ccc2ccccc2c1` [Compound 50, 2-(2-Naphthamido)-8H-indeno [2,1-b] thiophene-3-carboxylic acid], in series [1], the IC50 was 1.91 µM.
For `O=C(Nc1sc2c(c1C(=O)O)-c1ccccc1C2)c1cccs1` [Compound 49, 2-(Thiophene-2-carboxamido)-8H-indeno [2,1-b] thiophene-3-carboxylic acid], the IC50 in series [1] came to 11.3 µM.
